# High-throughput results (PubChem)
# IMP-1 inh: IMP-1 metallo-beta-lactamase inhibitors, primary screen, biochemical, epi-absorbance readout, Pseudomonas aeruginosa enzyme; metallo-beta-lactamase IMP-1 (Pseudomonas aeruginosa); purified IMP-1, nitrocefin hydrolysis, epi-absorbance fluorescence; inhibition, % at 5.6 µM; 290,000 compounds, 0.45% hits; AID 1556, 2009;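 active means inhibition above the mean plus 3 SD of all compounds in the same screening run, cut at about 4.5% in these data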
#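 Assay system: purified recombinant IMP-1 beta-lactamase. Input: IMP-1 0.2 nM before substrate addition. Buffer or medium: Zinc- and detergent-supplemented HEPES buffer, pH 7.1. Schedule: 25 °C, 15 min preincubation, 25 min reaction. Signal: Epi-absorbance fluorescence, 480 nm excitation, 530 nm emission. Evaluation: percent inhibition from optical density relative to buffer-blank wells.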
# VIM-2 inh: VIM-2 metallo-beta-lactamase inhibitors, primary screen, biochemical, epi-absorbance readout, Pseudomonas aeruginosa enzyme | purified VIM-2, nitrocefin hydrolysis, epi-absorbance fluorescence | inhibition, % at 5.6 µM | 290,000 compounds, 0.89% hits;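 active means inhibition above the mean of all tested compounds plus 3 SD, cutoff set per screening run, cut at about 7.5% in these data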;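 further: red hydrolysis product quenches plate fluorescence so inhibitors raise well fluorescence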
# Calb FLC: C. albicans growth inhibition with fluconazole, primary screen, CaCi-2 strain, Alamar Blue fluorescence; C. albicans CaCi-2 + fluconazole, 48 h; growth inhibition, % (test concentration not listed); 300,000 compounds, 0.57% hits; AID 1979, 2009;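 active means growth inhibition above about 58% in most replicates, limit read from the data, passing the limit was not always enough; inconclusive means exactly half the replicates above a set limit; inactive means most replicates below a set limit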;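 further: all wells also contain fluconazole at 8 µg/ml as a sub-toxic cotreatment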
# ASAP1 inh: inhibitors of human ASAP1 ArfGAP activity, primary screen, biochemical, fluorescence polarization. Arf-GAP with SH3 domain, ANK repeat and PH domain-containing protein 1 (Homo sapiens), …. ASAP1-stimulated ARF1 GTP hydrolysis, GDP FP detection. inhibition, % at 16.5 µM. 360,000 compounds, 0.19% hits. AID 624377, 2012; in the data active means inhibition above about 25%
# ARFGAP1 inh: inhibitors of rat ARFGAP1 GAP activity, primary screen, biochemical, fluorescence polarization, GDP tracer. Arfgap1-stimulated ARF1 GTP hydrolysis, GDP FP detection. ADP-ribosylation factor GTPase-activating protein 1 (Rattus norvegicus), Q62848. inhibition, % at 16.5 µM. 360,000 compounds, 0.26% hits;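 active means inhibition above a per-plate limit, mean inhibition of low control wells plus 3 SD, cut at about 25% in these data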
# Target sequence (Q62848 1-136 limits assumed): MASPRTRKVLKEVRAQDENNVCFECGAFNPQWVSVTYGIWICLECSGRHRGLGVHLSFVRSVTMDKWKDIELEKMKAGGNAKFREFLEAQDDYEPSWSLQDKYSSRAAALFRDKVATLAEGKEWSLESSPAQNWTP
#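 system = rat Arfgap1 catalytic domain, aa 1-136 | technique = FP, GDP Alexa 633 tracer displaced from anti-GDP antibody, 620/688 nm | compound = one concentration, 16.5 µM, DMSO 1.26% | medium = HEPES-based buffer, pH 7.5 | timing = compound-enzyme preincubation 20 min, reaction 120 min, detection 60 min, 25 °C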
# PHOSPHO1 block: PubChem AID 1565; Phosphoethanolamine/phosphocholine phosphatase (Homo sapiens), Q8TCT1; recombinant PHOSPHO1, absorbance phosphatase assay; inhibition, % at 13.3 µM; 290,000 compounds, 1.1% hits; in the data active means inhibition above about 60%
# Target sequence (Q8TCT1 whole entry, looked up): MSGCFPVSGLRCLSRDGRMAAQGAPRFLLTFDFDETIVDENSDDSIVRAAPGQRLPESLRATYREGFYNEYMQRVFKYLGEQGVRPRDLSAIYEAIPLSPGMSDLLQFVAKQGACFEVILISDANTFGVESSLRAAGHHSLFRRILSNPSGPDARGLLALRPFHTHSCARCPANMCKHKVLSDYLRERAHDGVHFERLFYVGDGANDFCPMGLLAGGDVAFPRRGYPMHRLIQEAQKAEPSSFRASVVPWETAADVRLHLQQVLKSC
# ARFGAP1 confirm: ARFGAP1 inhibitor hit confirmation, biochemical, fluorescence polarization, triplicate; 890 compounds, 30% hits; inhibition, % at 16.5 µM; shares compounds with ARFGAP1 inh; AID 651608, 2012; ARFGAP1-stimulated ARF1 GTP hydrolysis, GDP tracer FP;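 active means average inhibition over triplicates above the hit cutoff set in the earlier primary screen, cut at about 25% in these data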
# A number is an active result; 0 = inactive; ? = inconclusive; - = no result shown. Most compounds without a hit are left out; they make up all but 2.6% or so of the library.
SMILES,IMP-1 inh,VIM-2 inh,Calb FLC,ASAP1 inh,ARFGAP1 inh,PHOSPHO1 block,ARFGAP1 confirm
Nc1cccc(C(=O)Nc2ccc3nc(-c4cccnc4)[nH]c3c2)c1,0,0,0,0,29.0,0,0
COc1ccc(-c2cnc3c(NC(C)=O)cc(-c4ccc(C(=O)N5CCOCC5)cc4)cn23)cc1OC,-,-,-,0,0,-,-
COC(=O)C1=C(C)N(C)C(=NCc2cc(OC)c(OC)c(OC)c2)NC1c1cccc(F)c1 (configuration not stated),-,-,-,0,0,-,-
O=C(COC(=O)/C=C/c1ccc2ccccc2n1)NNC(=O)c1ccccc1,-,-,-,0,49,-,0
CCC1Nc2ncnc(N3CCCCC3)c2N(Cc2ccc(Cl)cc2)C1=O (configuration not stated),-,-,-,0,29.2,-,0
COC(=O)C1=C(C)N(Cc2cccc(C(F)(F)F)c2)C(=NCc2ccccc2C(F)(F)F)NC1c1cccc(F)c1 (configuration not stated),-,-,-,0,27,-,0
CC(C)[C@@H](C)/C=C/[C@@H](C)[C@H]1CC[C@@H]2[C@]1(C)CCC1[C@]23C=C[C@]2(C[C@@H](O)CC[C@]12C)N(C(=O)Cc1ccccc1)O3 (some centres not stated),-,-,-,0,0,-,-
CC(=O)c1cccc(NC(=O)CN(C)Cc2ccc(OC(F)F)cc2)c1,0,0,0,0,42.0,0,0
COC(=O)C1=C(C)N(Cc2cccc(C(F)(F)F)c2)C(=NCc2ccc3c(c2)OCO3)NC1c1cccc(F)c1 (configuration not stated),-,-,-,0,0,-,-
Cc1nn2c(NCCOCCO)c3c(nc2c1-c1ccccc1)CCC3,0,0,0,0,0,0,-
O=C(CCc1c[nH]c2ccccc12)Nc1ccc(Nc2ccccc2)cc1,-,-,-,0,26.8,-,0
Cc1sc2nc(SCC(=O)N(CCO)CCO)nc(N)c2c1C,0,0,0,0,27.8,0,0
COC(=O)C1=C(C)N(Cc2ccccc2C(F)(F)F)C(=NCc2ccccc2)NC1c1ccc(C(F)(F)F)cc1 (configuration not stated),-,-,-,0,25,-,0
Cn1c(/C(C#N)=C/c2ccc(O)cc2)nc2ccccc21,0,0,0,0,24.9,0,0
COC(=O)[C@H]1[C@H]2C[C@@H]3c4[nH]c5cc(OC)ccc5c4CCN3C[C@H]2C[C@@H](OC(=O)c2cc(OC)c(OC)c(OC)c2)[C@@H]1OC,-,-,-,0,28,-,0
COCc1cc(N2CCNC[C@H]2C)ccc1N1CCN(Cc2ccccc2)[C@H](C)C1,-,-,-,0,0,-,-
Cc1cc(O)ccc1C1(c2ccc(O)cc2C)OC(=O)c2ccccc21,0,0,0,0,0,0,-
COc1ccc(/C=N/n2c(-c3cc(C)[nH]n3)n[nH]c2=S)cc1,0,0,0,0,0,0,-
CC#CCN(Cc1ccco1)C(=O)C1CCC(=O)N(CCc2cccc(F)c2)C1 (configuration not stated),-,-,-,0,28.1,-,0
Cc1ccc(NC(=O)c2cc(-c3ccccc3O)n[nH]2)cc1Cl,0,0,0,0,0,0,-
COc1ccc(Cl)cc1-c1cc(C(=O)Nc2ccc(Br)cc2)[nH]n1,-,-,-,0,28.0,-,0
CCNC(=O)O[C@@H]1C=C[C@@H](C#Cc2ccc(C(C)(C)C)cc2)O[C@@H]1COC(C)=O,-,-,-,0,0,-,-
CCOC(=O)[C@]12CCCC=C1N(CCC1=CCCCC1)C(=O)[C@H](CC(=O)NCc1cccc3ccccc13)C2,-,-,-,0,0,-,-
Cc1sc2nc(SCC(=O)N3CC(C)OC(C)C3)n(C)c(=O)c2c1C (configuration not stated),0,0,0,0,25.6,0,0
O=Cc1cscc1[B-](F)(F)F,-,-,-,0,0,-,-
Cc1cccc(C)c1-n1nnnc1C(c1ccnc2ccccc12)N1CCN(C/C=C/c2ccccc2)CC1 (configuration not stated),-,-,-,0,0,-,-
COc1ccc(-c2csc(NC(=O)CN3C(=O)NC4(CCCC4)C3=O)n2)cc1OC,-,-,0,0,26.8,-,0
COCC(C)n1c(C)cc(C(=O)CN2c3cccc4cccc(c34)S2(=O)=O)c1C (configuration not stated),-,-,-,0,29,-,26
